{"source": "ChEMBL document CHEMBL4825764", "about": "“Flavonoid Monomers as Potent, Nontoxic, and Selective Modulators of the Breast Cancer Resistance Protein (ABCG2)” (J Med Chem, 2021)", "key": {"[1]": {"target": "T1, Broad substrate specificity ATP-binding cassette transporter ABCG2 (Homo sapiens, UniProt Q9UNQ0)", "T1 sequence (Q9UNQ0 whole entry)": "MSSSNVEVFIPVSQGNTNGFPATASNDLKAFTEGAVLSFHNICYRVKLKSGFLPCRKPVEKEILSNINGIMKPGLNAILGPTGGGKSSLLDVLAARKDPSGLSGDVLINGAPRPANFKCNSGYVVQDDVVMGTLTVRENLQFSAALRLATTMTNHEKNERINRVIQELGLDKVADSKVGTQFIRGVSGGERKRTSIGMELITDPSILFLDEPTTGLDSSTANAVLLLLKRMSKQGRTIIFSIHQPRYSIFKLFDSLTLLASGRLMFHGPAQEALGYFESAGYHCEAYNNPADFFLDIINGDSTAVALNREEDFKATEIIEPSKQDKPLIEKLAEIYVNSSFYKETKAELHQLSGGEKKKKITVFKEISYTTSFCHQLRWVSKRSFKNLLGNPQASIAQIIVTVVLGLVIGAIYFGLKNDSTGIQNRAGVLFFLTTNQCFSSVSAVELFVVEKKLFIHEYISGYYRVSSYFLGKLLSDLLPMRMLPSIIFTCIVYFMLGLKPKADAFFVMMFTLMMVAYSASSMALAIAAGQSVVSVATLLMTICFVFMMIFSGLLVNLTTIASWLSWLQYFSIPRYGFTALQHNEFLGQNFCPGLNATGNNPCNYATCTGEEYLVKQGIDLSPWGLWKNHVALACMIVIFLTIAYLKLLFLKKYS", "test": "Inhibition of BCRP (unknown origin) expressed in human HEK293/R2 cells assessed as increase in intracellular topotecan accumulation by measuring fold change at 1 uM after 2 hrs in presence of topotecan by flow cytometry analysis relative to control", "type": "cell-based", "details": "hek293/r2, 2 h", "in_short": "(§1)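 5 × 10^5 HEK293/pcDNA3.1 or HEK293/R2 cells in 1 mL were incubated 2 hr at 37 °C with 50 μM topotecan or 5 μM mitoxantrone plus 1 or 2 μM modulator, with DMSO as the vehicle control. Cells were washed in cold PBS and resuspended in FACS buffer. Flow cytometry read FL1 (topotecan) or FL4 (mitoxantrone) over 50,000 events, normalized to wild-type cells.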"}, "[2]": {"target": "T2, BCRP (ABCG2) (Homo sapiens, UniProt Q9UNQ0)", "T2 sequence (Q9UNQ0 whole entry)": "T1 sequence (Q9UNQ0 whole entry)", "test": "Inhibition of BCRP (unknown origin) expressed in HEK293/R2 cells assessed as conformational change by measuring increase in 5D3 shift at 1 uM preincubated for 15 mins followed by FITC mouse antihuman BCRP antibody addition measured after 30 mins by flow cytometry analysis", "type": "cell-based", "details": "HEK293/R2 cells expressing BCRP, time 45 min", "in_short": "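5 × 10^5 HEK293/R2 cells in FACS buffer were shaken 15 min at 37 °C with 1 μM compound. FITC 5D3 anti-BCRP was then added for 30 min at 37 °C and fluorescence read by flow cytometry on FL1. Compound-only background was subtracted and the untreated DMSO shift removed. Result is % of the 1 μM Ko143-induced shift.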"}, "[3]": {"system": "2008", "test": "Selectivity index, ratio of EC50 for inhibition of MRP1 (unknown origin) expressed in 2008/MRP1 cells assessed as reversal of doxorubicin resistance to Inhibition of BCRP (unknown origin) expressed in MCF7/MX100 cells assessed as reversal of topotecan resistance", "type": "cell-based", "details": "Homo sapiens", "in_short": "(§2)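 Selectivity index is the EC50 against the other transporter's line divided by the EC50 in the BCRP line. All values come from 5-day MTS reversal assays. These use topotecan in HEK293/R2 (0–2000 nM) or MCF7-MX100 (0–100 μM), doxorubicin in 2008/MRP1, and paclitaxel in LCC6MDR, each with modulator at 0–1000 nM.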"}, "[4]": {"target": "T1, Broad substrate specificity ATP-binding cassette transporter ABCG2", "test": "Inhibition of BCRP (unknown origin) expressed in human HEK293/R2 cells assessed as increase in intracellular mitoxantrone accumulation by measuring fold change at 1 uM after 2 hrs in presence of mitoxantrone by flow cytometry analysis relative to control", "type": "cell-based", "details": "hek293/r2, 2 h", "in_short": "as §1"}, "[5]": {"species_on_record": "Homo sapiens", "test": "Selectivity index, ratio of EC50 for inhibition of P-gp (unknown origin) expressed in LCC6MDR cells assessed as reversal of paclitaxel resistance to EC50 for Inhibition of BCRP (unknown origin) expressed in MCF7/MX100 cells assessed as reversal of topotecan resistance", "type": "cell-based", "in_short": "as §2"}, "[6]": {"target": "T1, Broad substrate specificity ATP-binding cassette transporter ABCG2", "test": "Inhibition of BCRP (unknown origin) expressed in wild-type HEK293 cells mediated mitoxantrone efflux assessed as intracellular mitoxantrone level at 2 uM preincubated with mitoxantrone for 1 hr followed by compound addition and measured upto 150 mins by flow cytometry analysis", "type": "cell-based", "details": "hek293, 2.5 h", "in_short": "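Cells were preloaded with 5 μM mitoxantrone for 1 hr at 37 °C, washed, then kept in drug-free medium with or without 2 μM modulator. Cells were harvested at 0, 30, 60, 90, 120 and 150 min and intracellular mitoxantrone read by flow cytometry (FL4). Level is expressed as % of the 0-min value.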"}, "[7]": {"species_on_record": "Homo sapiens", "test": "Selectivity index, ratio of EC50 for inhibition of P-gp (unknown origin) expressed in LCC6MDR cells assessed as reversal of paclitaxel resistance to EC50 for inhibition of BCRP (unknown origin) transfected in HEK293/R2 cells assessed as reversal of topotecan resistance", "type": "cell-based", "in_short": "as §2"}, "[8]": {"target": "T1, Broad substrate specificity ATP-binding cassette transporter ABCG2", "test": "Inhibition of BCRP (unknown origin) expressed in wild type HEK293/pcDNA3.1 cells assessed as increase in intracellular mitoxantrone accumulation at 1 to 2 uM after 2 hrs in presence of mitoxantrone by flow cytometry analysis relative to control", "type": "cell-based", "details": "hek293, 2 h, dose 1-2 µM", "in_short": "as §1"}, "[9]": {"system": "HEK293", "test": "Effect on BCRP protein expression in human HEK293/R2 cells at 1 to 3 uM after 24 hrs by flow cytometric analysis", "type": "functional, cell-based", "details": "dose 1-3 µM", "in_short": "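HEK293/R2 and HEK293/pcDNA3.1 cells were exposed to 0, 1 or 3 μM compound for 24 hr, with 0.1–0.3% DMSO as solvent control. Cells were trypsinized and stained with FITC anti-human BCRP for 45 min at 4 °C, with an IgG2b-FITC isotype control. Surface signal was read by flow cytometry on FL1 over 50,000 events.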"}, "[10]": {"species_on_record": "Homo sapiens", "test": "Selectivity index, ratio of EC50 for inhibition of P-gp (unknown origin) expressed in LCC6MDR cells assessed as reversal of mitoxantrone resistance to EC50 for inhibition of BCRP (unknown origin) expressed in HEK293/R2 cells assessed as reversal of mitoxantrone resistance", "type": "cell-based", "in_short": "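Selectivity index is the EC50 in 2008/MRP1 or LCC6MDR divided by the EC50 in HEK293/R2. All three lines were measured by 5-day mitoxantrone co-incubation with modulator, with MTS/PMS read-out at 490 nm.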"}, "[11]": {"target": "T1, Broad substrate specificity ATP-binding cassette transporter ABCG2", "test": "Inhibition of BCRP (unknown origin) expressed in human HEK293/R2 cells assessed as increase in intracellular topotecan accumulation by measuring fold change at 2 uM after 2 hrs in presence of topotecan by flow cytometry analysis relative to control", "type": "cell-based", "details": "hek293/r2, 2 h", "in_short": "as §1"}, "[12]": {"target": "T1, Broad substrate specificity ATP-binding cassette transporter ABCG2", "test": "Inhibition of BCRP (unknown origin) expressed in HEK293/R2 cells assessed as reduction in BCRP protein level at 1 uM after 4 days by Western blot analysis", "details": "hek293/r2, 96 h"}}, "note": "Activity calls are given as the source filed them. The rule behind the calls is not given here."}
{"smiles": "COC(=O)c1cccc(COc2c(-c3ccc(OCCCCc4cn(Cc5ccccc5)nn4)cc3)oc3ccccc3c2=O)c1", "values": [{"measurement": "fold change (FC)", "setting": "[1]", "value": 8.1}, {"measurement": "inhibition at 0.5 h, 1 µM", "setting": "[2]", "value": 100, "unit": "%"}, {"measurement": "Ratio EC50", "setting": "[3]", "value": 167}, {"measurement": "fold change (FC)", "setting": "[4]", "value": 5.9}, {"measurement": "Ratio EC50", "setting": "[5]", "value": 112}, {"measurement": "inhibition (INH)", "setting": "[6]", "value": "Not Active"}, {"measurement": "Ratio EC50", "setting": "[7]", "value": 96}, {"measurement": "inhibition (INH)", "setting": "[8]", "value": "Not Active"}, {"measurement": "Activity", "setting": "[9]", "value": "inactive"}, {"measurement": "Ratio EC50", "setting": "[10]", "value": 52}, {"measurement": "fold change (FC)", "setting": "[11]", "value": 6.8}, {"measurement": "inhibition (INH)", "setting": "[12]", "value": "Not Active"}]}
